Source: ChEMBL document CHEMBL1142431, “Benzodioxoles: novel cannabinoid-1 receptor inverse agonists for the treatment of obesity” (J Med Chem, 2008)
Values after ≈ are worked out from the molar mass of the structure shown. Active and inactive are the calls of the source. The rule behind the calls is not given here.

Tests used:
[1] = Selectivity for human CB1 receptor over L type calcium channel at DHP site
[2] = Selectivity for human CB1 receptor over peripheral imidazoline I1 receptor
Rattus norvegicus [3] = assay: Reduction in progression of body weight in diet-induced obesity Sprague-Dawley rat model at 1 mg/kg, po for 16 days; format: functional, organism-based; parameters: dose 1 mg/kg
Summary of the method: (§1)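 Obese Sprague-Dawley rats (HFD 10 weeks from 3 weeks old, selected as >2 SD above chow controls), n = 9 per group, gavage-adapted 3 days, then dosed daily by gavage at 5:00 p.m. for 16 days in water with 7.5% gelatine and 0.62% NaCl, 2 mL/kg; body weight and food intake recorded daily.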

Homo sapiens [4] = species: Homo sapiens; assay: Selectivity for human CB1 receptor over human adrenergic beta-1 receptor
Rattus norvegicus [5] = assay: Reduction in body fat in po dosed diet-induced obesity Sprague-Dawley rat model; format: functional, organism-based
Summary of the method: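 Sprague-Dawley rats fed HFD from 3 weeks of age for 10 weeks; high responders (body weight exceeding chow controls by >2 SD) grouped n = 9. After 3 days gavage adaptation, daily oral dosing at 5:00 p.m. for 2 weeks in 7.5% gelatine/0.62% NaCl in water, 2 mL/kg. Fat and lean mass by MRI before and at end of treatment.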

Homo sapiens [6] = species: Homo sapiens; assay: Selectivity for human CB1 receptor over human adenosine A3 receptor
[7] = Selectivity for human CB1 receptor over androgen receptor
Homo sapiens [8] = species: Homo sapiens; assay: Selectivity for human CB1 receptor over human NK2 receptor
Homo sapiens [9] = species: Homo sapiens; assay: Selectivity for human CB1 receptor over human bradykinin B2 receptor
Homo sapiens [10] = species: Homo sapiens; assay: Selectivity for human CB1 receptor over human CB2 receptor
[11] = Selectivity for human CB1 receptor over CRF1 receptor
Mus musculus = assay: Reversal of CP-55940-induced hypothermia in NMRI mouse assessed as rectal temperature at 30 mg/kg, ip; format: functional; settings: route intraperitoneal, read-out: ID50 (the source's name)
Summary of the method: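 Mice housed eight per group, eight per dose, habituated at least 2 h. Test compound in 0.3% Tween 80 (10 mL/kg) given 90 min before CP 55940 (0.3 mg/kg iv, same vehicle). Body temperature read 20 min before compound, just before CP 55940, and 20 min after it.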

[12] = Selectivity for human CB1 receptor over L type calcium channel at diltiazem site
[13] = Selectivity for human CB1 receptor over DAT
[14] = Selectivity for human CB1 receptor over P2Y receptor
Homo sapiens [15] = species: Homo sapiens; assay: Selectivity for human CB1 receptor over human progesterone receptor
[16] = Selectivity for human CB1 receptor over PCP receptor
Homo sapiens [17] = species: Homo sapiens; assay: Selectivity for human CB1 receptor over human NK3 receptor
[18] = Selectivity for human CB1 receptor over Kv channel
Homo sapiens [19] = species: Homo sapiens; assay: Selectivity for human CB1 receptor over human dopamine D3 receptor
[20] = Selectivity for human CB1 receptor over opiate receptor
[21] = Selectivity for human CB1 receptor over sigma receptor
[22] = Selectivity for human CB1 receptor over L type calcium channel at verapamil site
[23] = Selectivity for human CB1 receptor over choline transporter
[24] = Selectivity for human CB1 receptor over GABA transporter
[25] = Selectivity for human CB1 receptor over AMPA receptor
Rattus norvegicus [26] = assay: Reduction in progression of body weight in diet-induced obesity Sprague-Dawley rat model at 10 mg/kg, po for 16 days; format: functional, organism-based; parameters: dose 10 mg/kg; summary of the method: as §1
[27] = Selectivity for human CB1 receptor over histamine H1 receptor
[28] = Selectivity for human CB1 receptor over histamine H3 receptor
Homo sapiens [29] = species: Homo sapiens; assay: Selectivity for human CB1 receptor over human AT1 receptor
[30] = Selectivity for human CB1 receptor over GABA receptor
[31] = Selectivity for human CB1 receptor over 5HT receptor
Homo sapiens [32] = species: Homo sapiens; assay: Selectivity for human CB1 receptor over human ETA receptor
Homo sapiens [33] = species: Homo sapiens; assay: Selectivity for human CB1 receptor over human CCK2 receptor
[34] = Selectivity for human CB1 receptor over neuronal N receptor
Liver microsomes = assay: Clearance in rat liver microsomes; format: ADME, Microsome; settings: microsomes
Summary of the method: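 Test compound at 2 µM incubated with liver microsomes (0.5 mg protein/mL) in 50 mM potassium phosphate pH 7.4 at 37 °C. Reaction started with an NADPH-generating system (glucose-6-phosphate 3.2 mM, NADP 2.6 mM, MgCl2 6.5 mM). Six samples over 30 min, quenched in methanol with internal standard, then LC-MS/MS for substrate depletion. CLint taken from the first-order decay, normalized to protein.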

[35] = Selectivity for human CB1 receptor over neuropeptide Y receptor
Homo sapiens [36] = species: Homo sapiens; assay: Selectivity for human CB1 receptor over human dopamine D2S receptor
Homo sapiens [37] = species: Homo sapiens; assay: Selectivity for human CB1 receptor over human CCK1 receptor
Homo sapiens [38] = species: Homo sapiens; assay: Selectivity for human CB1 receptor over human NET
[39] = Selectivity for human CB1 receptor over SK1 calcium channel
[40] = Selectivity for human CB1 receptor over central imidazoline I2 receptor
[41] = Partition coefficient, log D at pH 6.5; format: physicochemical; settings: octanol/water
[42] = Selectivity for human CB1 receptor over adrenergic alpha-2 receptor
[43] = Selectivity for human CB1 receptor over K ATP channel
Homo sapiens [44] = species: Homo sapiens; assay: Selectivity for human CB1 receptor over human NK1 receptor
[45] = Selectivity for human CB1 receptor over kainate receptor
Cannabinoid receptor 1 = Cannabinoid receptor 1 (Homo sapiens, UniProt P21554); assay: biochemical; format: cell-based, HEK293
Homo sapiens [46] = species: Homo sapiens; assay: Selectivity for human CB1 receptor over human ETB receptor
Homo sapiens [47] = species: Homo sapiens; assay: Selectivity for human CB1 receptor over human adenosine A2A receptor
[48] = Solubility in fed state stimulated intestinal fluid at pH 6.6; format: physicochemical; settings: fed state simulated intestinal fluid
Summary of the method: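 Excess compound (about 1-2 mg) was placed in about […] of 50 mM fed-state simulated intestinal fluid at room temperature. Final pH was measured the next day, then samples were filtered and quantified by HPLC against a five-dilution calibration.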

[49] = Selectivity for human CB1 receptor over P2X receptor
[50] = Solubility in fasted state stimulated intestinal fluid at pH 6.5; format: physicochemical; settings: fasted state simulated intestinal fluid
Homo sapiens [51] = species: Homo sapiens; assay: Selectivity for human CB1 receptor over human adrenergic beta2 receptor
Homo sapiens [52] = species: Homo sapiens; assay: Selectivity for human CB1 receptor over human vanilloid V2 receptor
[53] = Selectivity for human CB1 receptor over muscarinic receptor
Homo sapiens [54] = species: Homo sapiens; assay: Selectivity for human CB1 receptor over human vanilloid V1a receptor
[55] = Selectivity for human CB1 receptor over adrenergic alpha-1 receptor
Homo sapiens [56] = species: Homo sapiens; assay: Selectivity for human CB1 receptor over human adenosine A1 receptor
[57] = Selectivity for human CB1 receptor over TRH receptor
[58] = Selectivity for human CB1 receptor over sodium channel
[59] = Selectivity for human CB1 receptor over 5HTT
[60] = Selectivity for human CB1 receptor over histamine H2 receptor
Homo sapiens [61] = species: Homo sapiens; assay: Selectivity for human CB1 receptor over human glucocorticoid receptor

Cannabinoid receptor 1, sequence (P21554 whole entry): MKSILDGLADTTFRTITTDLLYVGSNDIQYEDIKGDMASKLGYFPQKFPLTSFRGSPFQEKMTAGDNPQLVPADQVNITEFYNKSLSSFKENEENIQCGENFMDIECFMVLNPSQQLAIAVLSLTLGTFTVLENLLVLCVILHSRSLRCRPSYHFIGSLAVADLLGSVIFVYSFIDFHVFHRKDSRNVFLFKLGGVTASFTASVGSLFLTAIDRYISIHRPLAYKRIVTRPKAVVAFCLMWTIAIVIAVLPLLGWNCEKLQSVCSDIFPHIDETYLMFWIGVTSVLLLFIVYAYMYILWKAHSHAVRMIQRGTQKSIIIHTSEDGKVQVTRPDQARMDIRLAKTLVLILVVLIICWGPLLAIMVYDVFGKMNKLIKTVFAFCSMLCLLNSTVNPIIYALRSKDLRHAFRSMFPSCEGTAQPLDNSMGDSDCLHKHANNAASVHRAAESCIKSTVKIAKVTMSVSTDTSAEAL

O=C(c1cc2c(cc1F)O[C@](c1ccc(F)cc1)(c1ccc(Cl)cc1Cl)O2)N1CCOCC1
Selectivity ratio [1]: 300 | Selectivity ratio [2]: 300 | Activity (Rattus norvegicus [3]): Active | Selectivity ratio (Homo sapiens [4]): 300 | Activity (Rattus norvegicus [5]): Active | Selectivity ratio (Homo sapiens [6]): 300 | Selectivity ratio [7]: 300 | Selectivity ratio (Homo sapiens [8]): 300 | Selectivity ratio (Homo sapiens [9]): 300 | Selectivity ratio (Homo sapiens [10]): 1000 | Selectivity ratio [11]: 300 | ED50 (Mus musculus): 4 mg/kg | Selectivity ratio [12]: 300 | Selectivity ratio [13]: 300 | Selectivity ratio [14]: 300 | Selectivity ratio (Homo sapiens [15]): 300 | Selectivity ratio [16]: 300 | Selectivity ratio (Homo sapiens [17]): 300 | Selectivity ratio [18]: 300 | Selectivity ratio (Homo sapiens [19]): 300 | Selectivity ratio [20]: 300 | Selectivity ratio [21]: 300 | Selectivity ratio [22]: 300 | Selectivity ratio [23]: 300 | Selectivity ratio [24]: 300 | Selectivity ratio [25]: 300 | Activity (Rattus norvegicus [26]): Active | Selectivity ratio [27]: 300 | Selectivity ratio [28]: 300 | Selectivity ratio (Homo sapiens [29]): 300 | Selectivity ratio [30]: 300 | Selectivity ratio [31]: 300 | Selectivity ratio (Homo sapiens [32]): 300 | Selectivity ratio (Homo sapiens [33]): 300 | Selectivity ratio [34]: 300 | clearance (Liver microsomes): 27 µL/min/mg | Selectivity ratio [35]: 300 | Selectivity ratio (Homo sapiens [36]): 300 | Selectivity ratio (Homo sapiens [37]): 300 | Selectivity ratio (Homo sapiens [38]): 300 | Selectivity ratio [39]: 300 | Selectivity ratio [40]: 300 | logD [41]: > 4 | Selectivity ratio [42]: 300 | Selectivity ratio [43]: 300 | Selectivity ratio (Homo sapiens [44]): 300 | Selectivity ratio [45]: 300 | Ki (Cannabinoid receptor 1): 3.3 nM | Selectivity ratio (Homo sapiens [46]): 300 | Selectivity ratio (Homo sapiens [47]): 300 | solubility [48]: 445 µg/mL (≈ 904 µM) | Selectivity ratio [49]: 300 | solubility [50]: 129 µg/mL (≈ 262 µM) | Selectivity ratio (Homo sapiens [51]): 300 | Selectivity ratio (Homo sapiens [52]): 300 | Selectivity ratio [53]: 300 | Selectivity ratio (Homo sapiens [54]): 300 | Selectivity ratio [55]: 300 | Selectivity ratio (Homo sapiens [56]): 300 | Selectivity ratio [57]: 300 | Selectivity ratio [58]: 300 | Selectivity ratio [59]: 300 | Selectivity ratio [60]: 300 | Selectivity ratio (Homo sapiens [61]): 300
